Compound activity (PubChem BioAssay)
Shown are actives, neighbours in structure and some others; about 5.5% of the full set was active somewhere.
Yeast lifespan up = extends the lifespan of yeast; S. cerevisiae growth with nicotinamide, OD615; deaD strain in restrictive glucose medium; hit rate 0.68% among 130,000; inhibition of the nicotinamide effect, % at 10 µM; AID 775;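 active = inhibition above a set limit, placed 3 SD over the median of all compounds, cut at about 26% in these data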
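Buffer or medium: CSMM-D glucose medium, restrictive; test system: modified budding yeast, DeaD strain; compound: single dose 10 µM compound, 0.25% DMSO; schedule: culture preincubation 4 h, compound exposure 48 h, both 30 °C; detection: optical density (absorbance) at 615 nm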
RAM inhibit = yeast RAM network inhibition; inhibition, % at 50 µM; hit rate 1.8% among 190,000; S. cerevisiae dse1pr::URA3 reporter, 5-FOA growth OD615, 2 d; analog-sensitive cbk1-as2 kinase mutant strain; AID 868;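 active = inhibition above a set limit, 3 SD over mean compound inhibition, cut at about 8.4% in these data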;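 also: inhibition rescues growth on 5-FOA so higher OD means more RAM inhibition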
WT yeast gro inh = growth inhibition of WT yeast, mitochondrial fusion screen. mitochondrial fusion phenotypic screen, WT strain. inhibition, % at 10 µM. hit rate 2.1% among 190,000; in the data active = inhibition above about 58%; tested in S. cerevisiae
Cl transport mod = modulators of human KCC2 chloride dependent transport | Q9H2X9 | KCC2 cells, thallium flux FluoZin-2 fluorescence | B-score of Tl+ flux slope (higher = more flux/activation; lower = inhibition) at 10 µM | hit rate 2.2% among 190,000;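 active = thallium flux slope and its plate-corrected score both differing from the plate sample mean at a set confidence after two filtering rounds, in either direction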;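 also: slope of fluorescence scaled to starting intensity during 10 to 20 s after thallium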
Target sequence (Q9H2X9 whole entry, looked up): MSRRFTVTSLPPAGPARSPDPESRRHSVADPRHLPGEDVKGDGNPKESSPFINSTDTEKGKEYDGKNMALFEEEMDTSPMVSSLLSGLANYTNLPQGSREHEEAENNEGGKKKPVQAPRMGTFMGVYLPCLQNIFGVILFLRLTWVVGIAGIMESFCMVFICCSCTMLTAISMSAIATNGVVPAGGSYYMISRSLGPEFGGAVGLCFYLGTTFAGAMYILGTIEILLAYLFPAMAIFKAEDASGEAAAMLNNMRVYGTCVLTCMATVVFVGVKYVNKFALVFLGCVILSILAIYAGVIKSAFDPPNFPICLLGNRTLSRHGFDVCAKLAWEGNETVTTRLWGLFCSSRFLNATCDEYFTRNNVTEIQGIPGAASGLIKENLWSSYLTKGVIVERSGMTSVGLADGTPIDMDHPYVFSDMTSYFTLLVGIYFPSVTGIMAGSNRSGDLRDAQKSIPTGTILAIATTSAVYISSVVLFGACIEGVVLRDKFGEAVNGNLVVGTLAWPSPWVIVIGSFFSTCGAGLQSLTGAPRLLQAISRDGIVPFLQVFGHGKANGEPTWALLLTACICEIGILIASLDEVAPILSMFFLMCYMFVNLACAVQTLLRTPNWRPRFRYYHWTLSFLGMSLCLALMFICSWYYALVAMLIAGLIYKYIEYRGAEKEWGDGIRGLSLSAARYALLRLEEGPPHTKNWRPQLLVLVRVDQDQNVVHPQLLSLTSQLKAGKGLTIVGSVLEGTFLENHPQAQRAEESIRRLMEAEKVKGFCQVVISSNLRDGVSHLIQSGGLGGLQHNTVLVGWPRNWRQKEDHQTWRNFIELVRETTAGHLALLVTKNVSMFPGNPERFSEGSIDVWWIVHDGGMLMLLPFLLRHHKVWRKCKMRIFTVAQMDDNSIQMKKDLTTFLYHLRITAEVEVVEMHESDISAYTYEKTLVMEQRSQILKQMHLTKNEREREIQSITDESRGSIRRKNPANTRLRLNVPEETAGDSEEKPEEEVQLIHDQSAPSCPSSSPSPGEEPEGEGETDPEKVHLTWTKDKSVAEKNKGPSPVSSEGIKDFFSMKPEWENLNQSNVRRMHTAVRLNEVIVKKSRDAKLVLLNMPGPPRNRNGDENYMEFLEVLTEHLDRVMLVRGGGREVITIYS
BB579 growth dn = chemicals that inhibit yeast BB579 growth in restrictive medium (lifespan-shortening candidates) | inhibition, % at 10 µM | S. cerevisiae BB579 growth, OD615, 48 h | hit rate 0.51% among 140,000;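 active = inhibition above a set limit, 3 SD over the mean compound inhibition, cut at about 44% in these data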
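Assay system – yeast BB579 (DeaD) · Dosing – single compound dose of 10 µM, 0.25% DMSO final · Detection – OD615 turbidity measurement · Buffer or medium – CSMM-D restrictive synthetic medium containing dextrose (glucose) · Benchmarks – positive control amphotericin B 10 µg/mL · Incubation – 48 h exposure, 30 °C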
Of the large screens only hits and unclear results are named; the others gave an inactive call.

COc1ccc(CCN2C(=O)C(Oc3ccccc3)C2c2ccc3c(c2)OCO3)cc1 (configuration not stated)	none
CCn1c(=O)c([N+](=O)[O-])c(Cl)c2ccccc21	WT yeast gro inh 62 (no result: Yeast lifespan up, BB579 growth dn)
Cc1ccc(CN2C(=O)CCC2C(=O)NCCN2CCN(c3cccc(Cl)c3)CC2)cc1 (configuration not stated)	none (no result: Yeast lifespan up, RAM inhibit, WT yeast gro inh, BB579 growth dn)
CCOc1ccc(NC(=O)COC(=O)C2(C)CC2(Cl)Cl)c([N+](=O)[O-])c1 (configuration not stated)	RAM inhibit 9.1 (no result: Yeast lifespan up, BB579 growth dn)
CC(C)NC(=O)CSc1nnc(-c2ccncc2)n1-c1ccccc1	none
Nn1c(Cc2cccc3ccccc23)nnc1SCCOc1ccc(Br)cc1	WT yeast gro inh 68
COc1cc(/C=C/C(=O)N2CCCc3ccccc32)cc(OC)c1OC	none
Cc1cccc(Cn2c(Cc3ccccc3)nc3ccccc32)c1	WT yeast gro inh 72
COc1cccc(C2C3=C(CCCC3=O)NC3=C2C(=O)c2ccccc23)c1 (configuration not stated)	none (no result: Yeast lifespan up, BB579 growth dn)
Fc1ccc(-c2cc3nc(-c4ccccc4)cc(N4CCN(CCN5CCOCC5)CC4)n3n2)cc1	none
CCOC(=O)c1sc(NC(=S)NC(=O)C23CC4CC(CC(C4)C2)C3)cc1C	none
Fc1ccc(C(CCCn2nnc(-c3cccnc3)n2)c2ccc(F)cc2)cc1	RAM inhibit 10.0, WT yeast gro inh 61
C=CC[n+]1c(-c2ccc(Cl)cc2Cl)csc1Nc1ccc(NC(C)=O)cc1	WT yeast gro inh 86 (no result: Yeast lifespan up, BB579 growth dn)
Cc1cc(C(=O)N=Nc2c(O)n(C(C)C)c3ccccc23)n[nH]1	none
CCc1ccc(-c2nc(CN3CCC(C(=O)NCCN(CC)c4ccccc4)CC3)c(C)o2)cc1	WT yeast gro inh 71.1
Cc1ccc2oc(-c3cccc(NC(=S)NC(=O)c4cccs4)c3)nc2c1	Cl transport mod 7.7
COC(=O)C1=CN(CC2CCCO2)C=C(C(=O)OC)C1c1cc(OC)c(OC)c(OC)c1 (configuration not stated)	none (no result: Cl transport mod)
CCCOC(=O)CSc1nc(N)c(C#N)c(-c2ccco2)c1C#N	RAM inhibit 9.3 (no result: Yeast lifespan up)
O=C(Nc1nc(-c2ccccn2)cs1)c1ccc(Br)s1	WT yeast gro inh 60, Cl transport mod 39, BB579 growth dn 99
O=S(=O)(/N=C(\Sc1ccc(Cl)cc1)c1ccccc1)c1ccccc1	BB579 growth dn 88
O=C(Cn1cnc2ccccc21)N/N=C/c1ccccc1[N+](=O)[O-]	none
O=C(CSC(=S)N1CCCCC1)Nc1ncc2c(n1)CCCC2=O	none (no result: Yeast lifespan up, RAM inhibit, WT yeast gro inh, BB579 growth dn)
CSCC[C@H](NC(=O)c1nn(C)c(=O)c2ccccc12)c1nc2ccccc2[nH]1	none
CC(=O)n1nc(-c2ccccc2)nc1NCc1ccc(F)cc1	none
COc1ccc2nc(Nc3sc4c(c3C(N)=O)CCCC4)sc2c1	none
CCC(=O)Nc1cccc(C(=O)/C=C/c2cc(Br)ccc2OC)c1	RAM inhibit 9.6, WT yeast gro inh 89
NC(=S)N/N=C1\CCOc2ccc(F)cc21	none (no result: Yeast lifespan up, RAM inhibit, WT yeast gro inh, BB579 growth dn)
CC(=O)NC/C(C)=N\Nc1ccc([N+](=O)[O-])cc1	WT yeast gro inh 78 (no result: Yeast lifespan up, BB579 growth dn)
Cc1cccc(NC(=S)c2nc3ccccc3s2)c1	WT yeast gro inh 66.9, Cl transport mod 3.34
Cc1csc(C(=O)NN)c1N(C)C	none (no result: Yeast lifespan up, RAM inhibit, WT yeast gro inh, BB579 growth dn)
N#CC1=C(N)Oc2ccc3ccc(O)cc3c2C1c1ccsc1 (configuration not stated)	none
Cc1ccsc1C(=O)N1CCCC(CCC(=O)N2CCN(c3ccccn3)CC2)C1 (configuration not stated)	none (no result: Yeast lifespan up, BB579 growth dn)
O=C1CN(CC(=O)N2CCCCC2)c2ccccc2O1	BB579 growth dn 46.3
CCNc1nc(NC(C)(C)C)nc(N2CCCCC2)n1	WT yeast gro inh 78 (no result: Yeast lifespan up, BB579 growth dn)
CN(C)CCCN(C(=O)CCc1ccccc1)c1nc2c(F)cccc2s1	WT yeast gro inh 60
O=C(c1cccs1)n1nc(-c2ccccc2)nc1NCc1ccc(F)cc1	RAM inhibit 8.6
Cc1cc(C)cc(NC(=O)CSc2nc(CSc3ccc(Cl)cc3)cc(=O)[nH]2)c1	none (no result: Yeast lifespan up, RAM inhibit, WT yeast gro inh, BB579 growth dn)
COc1cc(/C=C2/SC(=S)N(c3ccccc3)C2=O)ccc1Oc1nc(N2CCOCC2)nc(N2CCOCC2)n1	RAM inhibit 9.3
Cc1cc(N/N=C/c2ccc3c(c2)OCO3)nc2ccccc12	none (no result: Yeast lifespan up, RAM inhibit, WT yeast gro inh, BB579 growth dn)
CCOC(=O)/C=C/C(=O)OCC(=O)Nc1ccc([N+](=O)[O-])cc1	none (no result: Yeast lifespan up, RAM inhibit, WT yeast gro inh, BB579 growth dn)
CN=C1S/C(=C\c2cc(C)n(-c3ccccc3F)c2C)C(=O)N1C	WT yeast gro inh 73 (no result: Cl transport mod)
Cc1ccc(C2CCN(C(=S)NC3CCCCC3)C2)cc1 (configuration not stated)	WT yeast gro inh 66 (no result: Yeast lifespan up, BB579 growth dn)
COC(CN1C(=O)C(=O)/C(=C(/O)c2ccccc2)C1c1ccccn1)OC (configuration not stated)	none (no result: Yeast lifespan up, BB579 growth dn)
COc1ccc(NC(=O)CSc2ncnc3c2cnn3CCc2ccccc2)cc1	none
Cc1cc(SCC(=O)O)nc2ccccc12	none (no result: Yeast lifespan up, BB579 growth dn)
CCOc1cc(/C=N/N=C(N)N)ccc1OCc1ccc(Cl)cc1	RAM inhibit 9.8
O=C(Nc1nc(-c2cc(Cl)sc2Cl)cs1)c1cccs1	WT yeast gro inh 73.9
O=C(c1cccc([N+](=O)[O-])c1)n1nc(-c2ccccc2)nc1NCc1ccccc1	RAM inhibit 9.7
Cc1cc(/C=C2\SC(=S)N(C)C2=O)c(C)n1-c1cccc(O)c1	none (no result: Yeast lifespan up, RAM inhibit, WT yeast gro inh, BB579 growth dn)
CCC1CCCCN1CCCNC(=O)c1ccc(N2CCOCC2)c(NS(=O)(=O)c2ccc(OC)cc2)c1 (configuration not stated)	none (no result: Yeast lifespan up, BB579 growth dn)
COc1cc(OC)cc(C(=O)N2CCC(n3c(C)nc4cc(F)ccc43)CC2)c1	WT yeast gro inh 69
CC12CCC(C(=O)N(CSC(=S)N/N=C\c3ccccc3)C1=O)C2(C)C (configuration not stated)	Cl transport mod 23 (no result: Yeast lifespan up)
Cc1ccc(C)c(N2CCN(C(=O)C3CCCCN3S(=O)(=O)c3ccc(F)cc3)CC2)c1 (configuration not stated)	WT yeast gro inh 64.3 (no result: Cl transport mod)
CC(=O)Nc1ccc(OC(F)(F)C(F)F)c(NC(C)=O)c1	none
O=C(COc1ccc(Cl)cc1Cl)N1CCCN(C(=O)COc2ccc(Cl)cc2Cl)CC1	WT yeast gro inh 76
O=[N+]([O-])c1cccc(-c2n[nH]c(=S)n2-c2ccccc2)c1	none (no result: Yeast lifespan up, RAM inhibit, WT yeast gro inh, BB579 growth dn)
CC1(C(=O)OCC(=O)Nc2ccc3ccccc3c2)CC1(Cl)Cl (configuration not stated)	WT yeast gro inh 66 (no result: Yeast lifespan up, BB579 growth dn)
Cc1cccc(NC(=O)N2CCC(NC(=O)c3ccco3)CC2)c1	none (no result: Yeast lifespan up, BB579 growth dn)
CC(=O)N1c2ccccc2C2(O)N=C(C)SC12 (configuration not stated)	BB579 growth dn 62.0
CC(C(=O)Nc1ccccc1Sc1ccccc1)N(c1ccccc1)S(C)(=O)=O (configuration not stated)	RAM inhibit 8.4 (no result: Cl transport mod)
COC(=O)c1sc(S(=O)(=O)Nc2ccc(C)cc2)c(C(=O)OC)c1C	Yeast lifespan up 38
C=CCn1c(N2CCN(c3ccc(OC)cc3)CC2)nc2c1c(=O)[nH]c(=O)n2C	none (no result: Yeast lifespan up, BB579 growth dn)
Cc1ccc(NNC(=O)C(O)(c2cccc(C(F)(F)F)c2)c2cccc(C(F)(F)F)c2)cc1	WT yeast gro inh 83
